Most compounds without a hit are left out; they make up all but 0.75% or so of the library.
ZTA DNA inh – counter-screen for EBNA-1 inhibitors: inhibitors of Epstein-Barr virus ZTA. inhibition, % at 11 µM. ZTA-DNA binding, fluorescence polarization. P03206. hit rate 0.15% among 320,000; in the data active = inhibition above about 33%
Target sequence (P03206 whole entry, looked up): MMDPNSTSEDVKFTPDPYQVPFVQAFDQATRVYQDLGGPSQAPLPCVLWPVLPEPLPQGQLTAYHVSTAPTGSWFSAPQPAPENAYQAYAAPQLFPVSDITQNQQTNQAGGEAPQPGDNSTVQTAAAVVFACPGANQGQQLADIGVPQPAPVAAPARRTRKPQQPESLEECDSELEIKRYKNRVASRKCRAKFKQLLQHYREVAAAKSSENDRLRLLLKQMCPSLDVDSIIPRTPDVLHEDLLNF
ARFGAP1 inh – rat ARFGAP1 inhibition; Q62848; Arfgap1-stimulated ARF1 GTP hydrolysis, GDP FP detection; inhibition, % at 16.5 µM; hit rate 0.26% among 360,000;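 active = inhibition above a per-plate limit, mean inhibition of low control wells plus 3 SD, cut at about 25% in these data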;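 note: 0% = DMSO wells with enzyme and 100% = wells lacking Arfgap1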
Target sequence (Q62848 1-136 limits assumed): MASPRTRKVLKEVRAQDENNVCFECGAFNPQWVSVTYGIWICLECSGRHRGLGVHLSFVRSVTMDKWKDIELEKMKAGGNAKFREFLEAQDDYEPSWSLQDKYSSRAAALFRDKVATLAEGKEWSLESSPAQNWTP
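Material – truncated rat Arfgap1 GAP domain · Buffer or medium – HEPES-based buffer, pH 7.5 · Reagent – human ARF1(Δ1-17)-GTP substrate · Dosing – 16.5 µM single point, 1.26% DMSO · Schedule – GTP hydrolysis reaction 2 h at 25 °C · Technique – GDP detection by fluorescence polarization · Benchmarks – No-Arfgap1 wells (100%) versus DMSO full-reaction wells (0%) · Repeats – single replicate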
EBNA-1 inhibitor – blocks EBNA-1 binding to DNA | EBNA-1 DNA binding, fluorescence polarization | inhibition, % at 14.8 µM | hit rate 0.34% among 300,000 | AID 1950; in the data active = inhibition above about 28%
ASAP1 GAP inh – ASAP1 ArfGAP inhibition | Q9ULH1 | ASAP1-stimulated ARF1 GTP hydrolysis, GDP FP detection | inhibition, % at 16.5 µM | hit rate 0.19% among 360,000 | AID 624377; in the data active = inhibition above about 25%;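 note: 0% = vehicle with enzyme and substrate and 100% = no enzyme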
Target sequence (Q9ULH1 325-724 limits assumed): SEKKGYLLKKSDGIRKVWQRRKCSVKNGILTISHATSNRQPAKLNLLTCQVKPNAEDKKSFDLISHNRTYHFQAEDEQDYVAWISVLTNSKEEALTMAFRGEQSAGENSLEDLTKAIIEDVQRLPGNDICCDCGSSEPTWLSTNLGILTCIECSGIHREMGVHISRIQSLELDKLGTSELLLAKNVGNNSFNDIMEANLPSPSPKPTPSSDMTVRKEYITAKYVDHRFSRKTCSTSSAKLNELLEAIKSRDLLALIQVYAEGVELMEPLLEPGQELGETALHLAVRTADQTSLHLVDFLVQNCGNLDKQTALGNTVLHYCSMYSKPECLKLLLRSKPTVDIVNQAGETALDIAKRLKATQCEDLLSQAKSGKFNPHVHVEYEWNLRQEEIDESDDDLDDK
EBNA-1 confirm – EBNA-1 (EBV) inhibition, confirmation. shares compounds with EBNA-1 inhibitor. Recombinant EBNA-1 DBD, Cy5-DNA fluorescence polarization. inhibition, % at 14.8 µM. hit rate 35% among 830;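 active = mean inhibition across replicates above a set limit taken from the earlier primary screen, cut at about 28% in these data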;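 note: plate controls were EBNA-1 protein with DMSO for no effect and wells lacking EBNA-1 for full effect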
ZTA counter trip – blocks Epstein-Barr virus ZTA in triplicate, EBNA-1 counter-screen | shares compounds with EBNA-1 inhibitor | Zta-ZRE DNA binding, Cy5 fluorescence polarization | inhibition, % at 11.1 µM | 830 tested, under 10 active | AID 2328;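 active = mean inhibition over triplicates above a set limit taken from the primary EBNA-1 screen, cut at about 37% in these data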;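 note: purified full length Zta protein with Cy5 labeled ZRE DNA probe; 0% = Zta with DMSO and 100% = wells lacking Zta protein; inhibitors lower polarization by freeing the labeled DNA probe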
Zta DNA confirm – EBV ZTA DNA binding inhibition, confirmation | shares compounds with ZTA DNA inh | inhibition, % at 11.1 µM | hit rate 30% among 320 | Zta-ZRE DNA binding, fluorescence polarization | AID 2361;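 active = mean inhibition across triplicate runs above the hit threshold derived for the original primary screen, cut at about 33% in these data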;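 note: 0% = Zta with DMSO and 100% = wells lacking Zta protein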
EBNA1 counter – blocks EBNA-1 DNA binding in ZTA counter-screen | AID 2362 | inhibition, % at 14.8 µM | 320 tested, under 10 active | shares compounds with ZTA DNA inh | fluorescence polarization; call rule not given here
ASAP1 GAP conf – ASAP1 inhibition confirmed | shares compounds with ASAP1 GAP inh | ASAP1-stimulated Arf1 GTPase, GDP fluorescence polarization | inhibition, % at 16.5 µM | hit rate 37% among 620 | AID 624431;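 active = mean inhibition over triplicates exceeds the hit threshold derived for the earlier primary screening run, cut at about 25% in these data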
ARFGAP1 confirm – rat ARFGAP1 inhibition, confirmed; hit rate 30% among 890; ARFGAP1-stimulated ARF1 GTP hydrolysis, GDP tracer FP; shares compounds with ARFGAP1 inh; inhibition, % at 16.5 µM;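 active = average inhibition over triplicates above the hit cutoff set in the earlier primary screen, cut at about 25% in these data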;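 note: 0% = Arfgap1 plus ARF1-GTP with DMSO and 100% = wells lacking Arfgap1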
An asterisk follows results filed as active; / = no result given.

SMILES | ZTA DNA inh | ARFGAP1 inh | EBNA-1 inhibitor | ASAP1 GAP inh | others
O=C(NCCN1CCC2(CC1)C(=O)NCN2c1ccccc1)c1cccnc1Cl | / | 2.6 | / | 15.7
Cc1ccccc1-n1c(O)c(C=Nc2ccc(N(C)C)cc2)c(=O)[nH]c1=O | 172.1* | -7.0 | 42.8* | 8.3
COC(=O)C1C(c2ccc(I)cc2)CC2CCC1N2C (stereo not drawn) | / | 11.5 | / | 25.5* | ASAP1 GAP conf=4.8
CC1CC(C)CN(C(=O)COC(=O)c2cn(C)c3ccccc23)C1 (stereo not drawn) | -5.9 | 42.1* | / | 18.2 | ARFGAP1 confirm=49.4*
O=C1NC(=O)N(c2ccccc2)C(=O)/C1=C\c1ccc([N+](=O)[O-])o1 | 41.5* | / | -1.8 | /
COCCCn1c(N)c(C(=O)Nc2sc3c(c2C(=O)OC)CCCC3)c2nc3ccccc3nc21 | -8.0 | 27.3* | -1.9 | 29.1* | ASAP1 GAP conf=-3.0;ARFGAP1 confirm=2.0
O=Cc1cn(Cc2ccc(F)cc2)c2ccccc12 | 10.8 | 14.7 | 15.6 | 25.0* | ASAP1 GAP conf=1.6
O=S(=O)(c1ccc2ccccc2c1)N1Cc2cc(Br)ccc2-n2nncc2C1 | / | -6.4 | / | 4.1
Cc1nn(Cc2ccccc2)c(Cl)c1C(=O)OCC(=O)Nc1cccc2ccccc12 | 5.8 | 0.3 | 61.0* | 8.3 | EBNA-1 confirm=15.3;ZTA counter trip=-6.0
C[C@@H]1CNCCN1c1ccc(N2CC[C@H](O)C2)c(C#N)c1 | / | 10.0 | / | -0.1
COC(=O)C1C(c2ccc(Cl)cc2)CC2CCC1N2C (stereo not drawn) | / | -3.0 | / | 2.7
CCN(CC)C(=O)c1ccc2c(c1)C1C(Cl)C(Sc3ccccc3[N+](=O)[O-])CC1C(C(=O)O)N2 (stereo not drawn) | 54.5* | / | 16.6 | / | Zta DNA confirm=39.4*;EBNA1 counter=8.0
Cc1cc(N2CCNC[C@@H]2C)ccc1N1CCN[C@@H](C)C1 | / | -7.6 | / | -4.9
C=CCn1c(O)c(C=Nc2ccc(N(CC)CC)cc2)c(=O)[nH]c1=O | 45.1* | 4.1 | 6.7 | 10.0 | Zta DNA confirm=1.0;EBNA1 counter=-7.1
O=C(CCc1ccccc1)N1Cc2cc(N3CCOCC3)ccc2-n2nncc2C1 | / | -2.8 | / | -4.1
COCCNC(=O)c1ccc(N2CC3CC(C2)c2cccc(=O)n2C3)c([N+](=O)[O-])c1 (stereo not drawn) | 3.0 | 35.3* | -1.7 | 6.9 | ARFGAP1 confirm=2.6
NCCc1ccc(O)cc1 | -11.1 | 29.5* | 5.0 | 4.2 | ARFGAP1 confirm=1.8
CCc1ccc(NC(=O)C(C)OC(=O)c2c(C)nn(Cc3ccccc3)c2Cl)cc1 (stereo not drawn) | 8.1 | -9.5 | 2.7 | 11.0
Cc1cc(/C=C2\C(=O)NC(=O)N(c3ccc(F)cc3)C2=O)c(C)n1-c1cccc(C(=O)O)c1 | 3.1 | -3.3 | -0.4 | 8.8
COc1cccc(CN2CCCCC2c2cccnc2)c1 (stereo not drawn) | -6.1 | 25.1* | 2.5 | -10.6 | ARFGAP1 confirm=1.7
COC(=O)C1C(c2ccccc2)CC2CCC1N2C (stereo not drawn) | / | 1.8 | / | -6.3
Cc1ccc2c(c1Cl)NC(C(=O)O)C1CC(Sc3ccccc3[N+](=O)[O-])C(Cl)C21 (stereo not drawn) | -4.8 | / | -1.7 | /
CCOc1ccc(C(C)=O)cc1Cc1c(O)[nH]c(=S)[nH]c1=O | / | 5.9 | / | 20.0
COc1ccccc1Oc1c(C)oc2cc(OC(=O)N(C)C)ccc2c1=O | -3.4 | 26.6* | 5.3 | -10.8 | ARFGAP1 confirm=2.0
Cc1nn(Cc2ccccc2)c(Cl)c1C(=O)OC(C)C(=O)Nc1ccc(F)cc1Cl (stereo not drawn) | -5.3 | -9.5 | 121.6* | -3.5 | EBNA-1 confirm=129.1*;ZTA counter trip=-10.5
SMILES | ZTA DNA inh | ARFGAP1 inh | EBNA-1 inhibitor | ASAP1 GAP inh | others
CCN(CC)c1ccc(N=Cc2c(O)n(-c3ccc(OC)cc3)c(=O)[nH]c2=O)cc1 | 36.4* | -2.4 | -5.9 | -2.9 | Zta DNA confirm=-5.2;EBNA1 counter=-10.8
O=C(NCCN1CCC2(CC1)C(=O)NCN2c1ccccc1)c1ccc(F)c(F)c1 | / | 2.5 | / | 0.0
CN1C(=O)NC(=O)/C(=C/c2ccc([N+](=O)[O-])o2)C1=O | 16.5 | -8.4 | -0.9 | -3.4
CCC(C)NC(=O)c1c(N)n(CCCOC)c2nc3ccccc3nc12 (stereo not drawn) | 6.7 | -16.4 | 1.7 | 27.2* | ASAP1 GAP conf=14.7
CCN(CC)c1ccc(N=Cc2c(O)n(-c3ccc(Cl)cc3)c(=O)[nH]c2=O)cc1 | -8.6 | 7.5 | -3.8 | 1.4
Cc1cc(N2CCNC[C@H]2C)ccc1N1CCN[C@H](C)C1 | / | -2.8 | / | -7.6
O=c1[nH]c(=S)n(-c2ccccc2F)c(O)c1C=Nc1ccc(N2CCOCC2)cc1 | 44.6* | -6.4 | 12.9 | 8.0
COc1ccc(Oc2c(C)oc3cc(OC(=O)N(C)C)ccc3c2=O)cc1 | -2.3 | 2.0 | -3.1 | 0.2
c1ccc(Cc2cnc(N3CCNCC3)nc2)cc1 | / | -5.0 | / | -7.8
CCc1c(C(=O)NN2C(=O)C3C4CCC(O4)C3C2=O)csc1C (stereo not drawn) | 4.2 | -3.5 | -3.3 | 25.8* | ASAP1 GAP conf=-0.6
C=CCN1CC[C@]23c4c5ccc(O)c4OC2C(=O)CC[C@@]3(O)[C@H]1C5 (stereo partly drawn) | / | 2.1 | / | -3.0
Cc1cc(/C=C2\C(=O)NC(=O)N(c3ccccc3F)C2=O)c(C)n1-c1cc(C(=O)O)cc(C(=O)O)c1 | 33.0* | 2.3 | -1.9 | 4.7 | Zta DNA confirm=60.4*;EBNA1 counter=3.5
Cn1ncnc2c(=O)n(C)c(=O)nc1-2 | 59.0* | / | 1.1 | / | Zta DNA confirm=72.0*;EBNA1 counter=-10.8
COc1ccc(CCn2c(O)c(C=Nc3ccc(NC(C)=O)cc3)c(=O)[nH]c2=O)cc1OC | 60.0* | 0.3 | 9.5 | 11.8 | Zta DNA confirm=47.5*;EBNA1 counter=38.2*
N#Cc1ccc(NC(=S)N2Cc3cc(Br)ccc3-n3nncc3C2)cc1 | / | 1.3 | / | 6.6
O=C(CCc1ccccc1)N1Cc2cc(N3CCCCC3)ccc2-n2nncc2C1 | / | 25.3* | / | -10.3 | ARFGAP1 confirm=2.6
O=C(NC1CN2CCC1CC2)c1ccc(Cl)cc1 (stereo not drawn) | / | 1.7 | / | -6.8
Cc1cc(N2CCNC[C@H]2C)ccc1N1CC[C@@H](O)C1 | / | 1.0 | / | -4.5
COc1ccc(CN2CCCCC2c2cccnc2)cc1C (stereo not drawn) | -0.6 | -2.2 | 7.5 | 1.5
C=CCn1c(O)c(C(CC)=Nc2ccc3c(c2)CCC3)c(=O)[nH]c1=O | -10.0 | 19.4 | -7.7 | -9.6
C=CCn1c(O)c(C(CC)=Nc2ccc(N(C)C)cc2)c(=O)[nH]c1=O | 137.6* | -14.4 | 126.8* | 4.1
O=C1C=C(N2CC2)c2ccccc2C1=O | / | -5.9 | / | 30.6* | ASAP1 GAP conf=-5.9
